Bioassay records deposited in PubChem BioAssay by several laboratories.
VIM-2 inh = blocks Pseudomonas aeruginosa VIM-2 metallo-beta-lactamase; purified VIM-2, nitrocefin hydrolysis, epi-absorbance fluorescence; actives 0.89% (n = 290,000); AID 1527; inhibition, % at 5.6 µM;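 active = inhibition above the mean of all tested compounds plus 3 SD, cutoff set per screening run, cut at about 7.5% in these data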;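 also: red hydrolysis product quenches plate fluorescence so inhibitors raise well fluorescence; 0% = enzyme with DMSO and 100% = DMSO without enzyme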
IMP-1 inh = blocks Pseudomonas aeruginosa IMP-1 metallo-beta-lactamase; purified IMP-1, nitrocefin hydrolysis, epi-absorbance fluorescence; inhibition, % at 5.6 µM; actives 0.45% (n = 290,000);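 active = inhibition above the mean plus 3 SD of all compounds in the same screening run, cut at about 4.5% in these data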;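 also: 0% = IMP-1 with DMSO and 100% = DMSO wells lacking enzyme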
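Assay system: purified IMP-1; Quantity: IMP-1 0.2 nM before substrate addition; Medium: HEPES buffer pH 7.1 with ZnSO4 and Brij 35; Incubation: 15 min enzyme–compound preincubation, then 25 min nitrocefin reaction, 25 °C; Signal: fluorescence quenching readout, ex 480/em 530 nm; Controls: DMSO with and without IMP-1; Repeats: singlicate testing.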
Jurkat NFkB inh = lowers PMA/ionomycin-induced NF-kB signal in Jurkat cells; PMA/ionomycin-induced NF-kB luciferase reporter, luminescence; actives 0.53% (n = 330,000); AID 435003; inhibition, % at 4 µM; in the data active = inhibition above about 50%
Mdm2 MdmX PPI = human Mdm2/MdmX binding inhibition. inhibition, % at 8 µM. SaOS-2 split-luciferase Mdm2/MdmX complementation, luminescence. actives 3% (n = 330,000). AID 485346;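 active = inhibition of at least 50% at 8 µM in the primary screen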
Target sequence (O15151 whole entry, looked up): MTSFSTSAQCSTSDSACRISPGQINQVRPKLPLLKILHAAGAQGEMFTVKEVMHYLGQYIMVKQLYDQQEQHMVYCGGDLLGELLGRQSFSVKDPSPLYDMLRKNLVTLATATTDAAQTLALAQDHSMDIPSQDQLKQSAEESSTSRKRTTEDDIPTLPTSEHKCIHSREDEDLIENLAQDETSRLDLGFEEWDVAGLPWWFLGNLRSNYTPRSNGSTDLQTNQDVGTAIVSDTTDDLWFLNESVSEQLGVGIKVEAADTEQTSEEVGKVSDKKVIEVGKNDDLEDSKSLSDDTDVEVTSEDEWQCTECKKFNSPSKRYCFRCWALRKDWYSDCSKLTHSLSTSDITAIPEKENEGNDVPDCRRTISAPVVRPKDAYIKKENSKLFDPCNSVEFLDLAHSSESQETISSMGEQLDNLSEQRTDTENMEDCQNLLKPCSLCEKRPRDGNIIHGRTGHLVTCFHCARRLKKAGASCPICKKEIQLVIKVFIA
Target sequence (Q00987 whole entry, looked up): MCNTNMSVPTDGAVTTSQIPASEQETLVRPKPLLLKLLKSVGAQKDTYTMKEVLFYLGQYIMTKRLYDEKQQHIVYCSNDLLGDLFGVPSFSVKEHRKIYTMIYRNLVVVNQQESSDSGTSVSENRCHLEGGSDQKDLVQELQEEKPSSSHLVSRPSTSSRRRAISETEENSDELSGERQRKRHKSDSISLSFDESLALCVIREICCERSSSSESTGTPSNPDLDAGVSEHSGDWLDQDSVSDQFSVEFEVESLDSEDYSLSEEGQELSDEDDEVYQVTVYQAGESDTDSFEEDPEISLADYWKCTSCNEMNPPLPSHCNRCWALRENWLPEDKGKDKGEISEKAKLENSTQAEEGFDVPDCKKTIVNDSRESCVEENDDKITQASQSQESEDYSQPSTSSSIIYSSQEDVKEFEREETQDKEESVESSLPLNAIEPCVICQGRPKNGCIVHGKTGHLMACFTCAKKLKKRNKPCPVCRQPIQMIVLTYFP
aSyn UTR inh = 5' untranslated region of α-synuclein, MLPCN primary screen. actives 0.82% (n = 300,000). inhibition, % (tested at 7.5 µM). AID 1813. alpha-synuclein 5'UTR reporter, inhibitor activity; in the data active = inhibition above about 60%;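 also: H4 neuroglioblastoma cells stably carrying SNCA 5'UTR luciferase fusion; 0% = DMSO wells and 100% = positive control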
697 NFkB inh = lowers PMA/ionomycin-induced NF-kB signal in 697 B cells; 697 B-cell NF-kB luciferase reporter, 16 h; actives 0.33% (n = 330,000); inhibition, % at 4 µM; AID 435022; in the data active = inhibition above about 35%
Mdm2-MdmX conf = confirmation of human Mdm2/MdmX interaction inhibitors; shares compounds with Mdm2 MdmX PPI; Mdm2-MdmX binding, luminescent assay; inhibition, % at 8 µM; actives 55% (n = 10,000); AID 489028; in the data active = inhibition above about 40%
FLuc counter = full-length luciferase inhibition in Mdm2/MdmX counter-screen; shares compounds with Mdm2 MdmX PPI; SaOS-2 full-length luciferase counterscreen, luminescence; inhibition, % at 8 µM; actives 77% (n = 6,200); AID 504607;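 active = mean inhibition at 8 µM reaching about 37%, which flags the compound as non-specific, limit read from the data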;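 also: p53-null SaOS-2 cells with luciferase driven by a doxycycline-inducible promoter; compound on cells about two nights before reading with doxycycline added after day one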
* hit, by the source's call; / = no result shown. Only some compounds are listed: those with a hit (about 4.7% of all), similar ones and a draw of the others.

SMILES	VIM-2 inh	IMP-1 inh	Jurkat NFkB inh	Mdm2 MdmX PPI	aSyn UTR inh	697 NFkB inh	Mdm2-MdmX conf	FLuc counter
Cc1ccc(-c2cc(C(F)F)n3ncc(C(=O)Nc4c(C)nn(Cc5ccccc5Cl)c4C)c3n2)cc1	-2	-2	5	78*	28	-14	28	/
CCOC(=O)c1ccc(S(=O)(=O)N2CC(=O)Nc3ccccc32)cc1	1	-3	-1	14	9	-5	/	/
Cc1nc(N2CCN(C(=O)c3cnccn3)CC2)c2c3c(sc2n1)CC(C(C)(C)C)CC3 (configuration not stated)	1	0	8	70*	-30	-11	34	/
COc1cccc(-n2nc(C#N)c(Cl)cc2=O)c1	-3	-1	13	100*	17	12	100*	51*
CCn1c(NC(=O)c2ccc(COc3ccc(C)cc3[N+](=O)[O-])o2)nc2ccccc21	-3	-4	-11	59*	19	-52	42*	94*
O=C1CCC([N+](=O)[O-])C(C2CC=CCC2)N1 (configuration not stated)	/	/	3	26	-8	-15	/	/
CCCCN1C(=O)c2cccc3cc(O)cc(c23)C1=O	/	/	7	32	26	11	/	/
O=C(N/N=C/c1ccccc1)c1ccco1	-4	-1	-3	18	-107	-33	/	/
COc1cccc(CN(C)C(=O)c2cc(-c3ccc(OC)c(OC)c3)nc3ccccc23)c1	0	-2	7	55*	17	-2	32	/
CCOC(=O)C1CCCCN1S(=O)(=O)c1cc2c(cc1C)NC(=O)CO2 (configuration not stated)	-1	-3	-10	0	-3	-8	/	/
CC(OC(=O)COc1cccc2c1OC(C)(C)C2)C(=O)Nc1ccc(S(N)(=O)=O)cc1 (configuration not stated)	/	/	-9	2	-9	2	/	/
CCN(CC)c1ccc(/C=N/Nc2nc3ccccc3[nH]2)c(O)c1	-4	-4	25	58*	84*	-41	74*	40*
CCOC(=O)c1c(NC(=O)/C=C/C(=O)O)sc(C)c1-c1ccc(C(C)(C)C)cc1	-1	-1	-2	87*	-34	32	80*	56*
Cc1cccc2cc(C#N)c(SCC(=O)NNC(=O)Cc3ccccc3)nc12	-7	-2	2	78*	9	9	-2	/
O=C(NCc1ccco1)Nc1cccc([N+](=O)[O-])c1	-4	-2	-4	13	-21	5	/	/
COc1cc(C(=O)NC(=S)Nc2cccc(-c3cc4ccccc4oc3=O)c2)cc(OC)c1OC	-4	0	11	53*	17	-13	33	/
COc1ccc2c(c1)Sc1ccccc1N2CCN(C)C	0	-2	-11	29	-11	2	/	/
Cc1ccc([N+](=O)[O-])cc1S(=O)(=O)Nc1cccc(S(=O)(=O)Nc2ccccc2C(=O)O)c1	/	/	7	16	/	11	/	/
COc1ccc(C(C(=O)NCC2CCCO2)N(C(=O)c2snc(C(N)=O)c2N)c2ccccc2C)cc1OC (configuration not stated)	-4	-2	-1	-6	4	-6	/	/
CCCN(CCC)CCCNC(=O)c1cn(CC)c2ccc(S(=O)(=O)N3CCc4ccccc4C3)cc2c1=O	2	-2	-8	75*	-9	2	36	63*
Cc1cccc(N2CCN(C(=O)CSc3nc4ccccc4nc3N3CC(C)OC(C)C3)CC2)c1C (configuration not stated)	-4	-3	22	41	-3	-27	/	/
CCCCN=C1SC(C(=O)Nc2sc3c(c2C(=O)OC)CCC3)C(N)=C1C(=O)N1CCOCC1 (configuration not stated)	/	/	4	66*	-2	13	-14	/
O=C1c2ccccc2NC(c2ccc(Cl)cc2Cl)N1O (configuration not stated)	-4	-3	25	65*	46	7	46*	31
COc1ccc(-c2cc(C(=O)Nc3ccccc3N3CCOCC3)c3ccccc3n2)cc1OC	0	-2	4	53*	17	12	58*	75*
CC(=O)c1c(C)[nH]c(C(=O)OCC(=O)c2c(N)n(CC(C)C)c(=O)n(C)c2=O)c1C	/	/	4	45	/	3	/	/
SMILES	VIM-2 inh	IMP-1 inh	Jurkat NFkB inh	Mdm2 MdmX PPI	aSyn UTR inh	697 NFkB inh	Mdm2-MdmX conf	FLuc counter
c1nc(C2CCCCC2)cc2cc3c(cc12)OCO3	/	/	-42	-63	/	-62	/	/
CCCCC(=O)/C=C/n1c(=S)oc2ccccc21	-4	-1	0	100*	-151	-64	33	/
CCOC(=O)c1c(C)n(-c2ccc(C)cc2)c2c(CC(C)=O)c(Br)c(OC)c(O)c12	0	-1	3	28	-4	3	/	/
COc1ccccc1NS(=O)(=O)c1cc(-c2cnc(C3CC3)o2)ccc1C	1	-2	29	53*	1	-57	46*	56*
CCOc1ccc(NC(=O)c2cnccn2)cc1	1	-3	-85	-10	-33	-107	/	/
O=C1CCCN1CCCNC(=S)Nc1cccc2ccccc12	1	-3	3	-13	-28	12	/	/
CCN1CCN(CCNC(=O)C2CCN(Cc3nc(-c4ccc(Cl)cc4)oc3C)CC2)CC1	0	-2	18	99*	-49	-9	53*	37*
Brc1ccc(CN2CCCCCC2)cc1	/	/	1	2	5	-6	/	/
CC(C)COCC(CN(Cc1ccccc1)c1ccccc1)N1CCCC1 (configuration not stated)	-1	0	17	60*	28	-3	34	/
C=CCNC(=O)NC(=O)COC(=O)/C(C#N)=C/c1ccc(OC)cc1	2	1	4	-4	20	4	/	/
CCn1c(=NC(=O)c2ccc(N3C(=O)CCC3=O)cc2)sc2c(OC)ccc(OC)c21	-1	-1	13	0	-7	-9	/	/
O=S(=O)(CCSc1ccccn1)c1nc2ccccc2s1	-1	-3	-1	80*	-41	4	48*	39*
CCN1CCN(C(=O)c2cc3cc(F)ccc3[nH]2)CC1	-1	-3	-7	-27	-13	6	/	/
Cc1ccc(C)c(NC(=O)c2ccccc2NS(=O)(=O)c2cc([N+](=O)[O-])ccc2C)c1	-2	-5	3	89*	8	-12	94*	40*
Cc1ccc(S(=O)(=O)N2CCCCC2CCNC(=O)C(=O)Nc2ccccc2F)cc1 (configuration not stated)	/	/	47	52*	-148	-32	75*	54*
C=CCOc1ccc(/C=C/C(=O)Nc2ccc(C(=O)NC)cc2)cc1	0	-4	-1	75*	-1	5	5	/
COc1ccc(NC(=O)[C@H](Cc2c[nH]c3ccccc23)NC(=O)[C@@H]2Cc3ccccc3CN2)cc1	-3	-2	-36	92*	20	-238	73*	39*
